Assay outcomes deposited in PubChem by Sanford-Burnham Center for Chemical Genomics.
SENP6 block: inhibitors of human SENP6 protease; inhibition, % at 10 µM; hit rate 1.8% among 330,000; Recombinant SENP6 catalytic domain, aminoluciferin luminescence; AID 2599; Q9GZR1;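 active = inhibition above about 50% at the single tested dose, limit read from the data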
SENP8 block-1: inhibitors of human SENP8 protease | purified SENP8, Z-RLRGG-aminoluciferin cleavage, luminescence | Q96LD8 | hit rate 1.2% among 330,000 | inhibition, % at 10 µM; in the data active = inhibition above about 50%
Target sequence (Q96LD8 whole entry, looked up): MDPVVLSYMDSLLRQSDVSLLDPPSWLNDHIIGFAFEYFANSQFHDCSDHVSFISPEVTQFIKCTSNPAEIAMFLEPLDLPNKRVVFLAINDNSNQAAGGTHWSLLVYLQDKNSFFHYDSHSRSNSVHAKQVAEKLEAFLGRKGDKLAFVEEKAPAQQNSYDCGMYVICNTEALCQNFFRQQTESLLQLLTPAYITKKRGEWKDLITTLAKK
SENP7 inh: inhibitors of human SENP7 protease; Q9BQF6; recombinant SENP7, Z-RLRGG-aminoluciferin luminescence, 40 min; inhibition, % at 5 µM; hit rate 1.5% among 330,000;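 active = inhibition above about 50% at the single test dose, limit read from the data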
Target sequence (Q9BQF6 706-1050 limits assumed): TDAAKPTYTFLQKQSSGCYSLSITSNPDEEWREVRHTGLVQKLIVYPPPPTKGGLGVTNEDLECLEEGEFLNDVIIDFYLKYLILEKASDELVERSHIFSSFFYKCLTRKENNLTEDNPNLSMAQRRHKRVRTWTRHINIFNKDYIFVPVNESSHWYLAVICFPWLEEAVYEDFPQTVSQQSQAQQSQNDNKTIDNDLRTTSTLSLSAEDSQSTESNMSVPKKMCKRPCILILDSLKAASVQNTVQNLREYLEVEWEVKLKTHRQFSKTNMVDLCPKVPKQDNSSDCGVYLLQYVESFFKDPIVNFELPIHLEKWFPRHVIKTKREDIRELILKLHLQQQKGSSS
SENP1 FRET inh: blocks the human SENP1 SUMO protease catalytic domain. Q9P0U3. recombinant SENP1 catalytic domain, CyPet-SUMO1-YPet FRET cleavage. inhibition, % at 10 µM. hit rate 0.21% among 360,000;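 active = inhibition at least 30% at 10 µM, raw YFP signal under a set limit, fluorescence ratio 0.5 to 1.5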
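Material: hSENP1 catalytic domain, recombinant; medium: Tris pH 8 with BME, BSA, NP40 and catalase; compound: single concentration of 10 µM compound, 0.5% DMSO final; technique: FRET read of cyan and yellow fluorescence; timing: 50 min enzyme reaction, room temperature, light-protected; reagent: SFCypet-SUMO1-SFYpet substrate at 25 nM; control set: no-enzyme low, enzyme-DMSO high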
SENP8 block-2: SENP8 (human) protease inhibition; AID 602440; recombinant SENP8, Nedd8 substrate fluorescence; Q96LD8; inhibition, % at 20 µM; hit rate 0.64% among 360,000; in the data active = inhibition mostly above about 40%, no sharp cut-off; inactive = mostly below about 27%
SENP8 inh conf: confirmation of human SENP8 protease inhibitors; hit rate 15% among 1,400; inhibition, % at 25 µM; shares compounds with SENP8 block-2; purified SENP8, Nedd8-AMC/pro-Nedd8 cleavage fluorescence, 30 min; in the data active = inhibition mostly above about 39%, no sharp cut-off; inactive = mostly below about 34%
Hits are given with their value; 0 = inactive; - = not tested or not shown. Only some compounds are listed: those with a hit (about 2.5% of all), similar ones and a draw of the others.

SMILES | SENP6 block | SENP8 block-1 | SENP7 inh | SENP1 FRET inh | SENP8 block-2 | SENP8 inh conf
CC1CCN(c2ccc(NC(=S)NC(=O)c3ccco3)cc2)CC1 | 0 | 0 | 0 | 0 | 42.4 | 0
CC(=O)c1ccc(COC(=O)c2cc3ccccc3oc2=O)cc1 | 0 | 0 | 0 | 0 | 0 | -
COc1ccc(NC(=O)C2CC(=O)N/C(=N/NC(=O)c3ccc(Cl)cc3)S2)cc1 (stereo not given) | 0 | 0 | 0 | 0 | 40 | 0
Cc1c(N=C2N=C(NC(=O)c3cccs3)c3ccccc32)c(=O)n(-c2ccccc2)n1C | 0 | 0 | 0 | 0 | 59.8 | 0
CCOC1=NN(c2ncc(C(F)(F)F)cc2Cl)C(=O)/C1=C/N(C)C | 0 | 0 | 0 | 0 | 0 | -
NS(=O)(=O)c1ccc(CNS(=O)(=O)c2cccc3nonc23)cc1 | 0 | 0 | 0 | 0 | 0 | -
Nc1nonc1OCCN1CCN(c2ccc([N+](=O)[O-])c3cccnc23)CC1 | 0 | 0 | 0 | 0 | 47 | 0
O=C1C(=Cc2ccc(F)cc2)Cc2ccccc21 | - | - | - | 0 | 0 | -
O=C(COc1ccccc1)NCc1cccs1 | 0 | 0 | 0 | 0 | 42 | 0
Cn1nc(Cc2n[nH]c(=S)n2C)c2ccccc2c1=O | 0 | 0 | 0 | 0 | 0 | -
CCOC(=O)C1(Cc2ccc(Cl)cc2)CCN(C(=O)c2cnc(C)cn2)CC1 | 0 | 0 | 0 | 0 | 0 | -
C=C(C)C1CC=C(C)/C(=N/NC(=O)COc2ccccc2Cl)C1 (stereo not given) | 0 | 0 | 0 | 0 | 0 | -
Cc1ccc(-c2csc(N/N=C/c3ccco3)n2)cc1 | 0 | 0 | 0 | 0 | 0 | -
O=C(c1ccc(Cl)cc1)N1CCN(c2ccc(N3CCOCC3)nn2)CC1 | - | - | - | 0 | 0 | -
CCC(C)[C@H](NC(=O)Nc1cccc(Cl)c1)C(=O)O (stereo not given in full) | 0 | 0 | 0 | 0 | 48 | 0
NS(=O)(=O)c1ccc(N/N=C/c2ccc3c(c2)OCO3)c([N+](=O)[O-])c1 | 0 | 0 | 0 | 0 | 44 | 0
O=C(NCc1ccccc1CN1CCCC1)c1cccc(N2CCCC2=O)c1 | 0 | 0 | 0 | 0 | 0 | -
COc1cc(CCC(O)CC(=O)CCc2ccccc2)ccc1O (stereo not given) | 0 | 0 | 0 | 0 | 46 | 0
COc1ccc(/C=N/Nc2nc(C)c([N+](=O)[O-])c(N(C)c3ccccc3)n2)cc1OC | 0 | 0 | 0 | 0 | 53 | 0
N/C(=N/OCC(=O)Nc1cccc2ccccc12)c1nonc1N | 0 | 0 | 0 | 0 | 0 | -
O=C(c1cc(-c2ccccc2Cl)on1)N1CCN(C(=O)c2ccco2)CC1 | 0 | 0 | 0 | 0 | 43 | 0
CN(N=Cc1ccccc1)C(=S)Nc1ccccc1 | - | - | - | 0 | 43 | 0
CC(C)NC(=O)c1ccc(CN2CCc3ccccc3C2)cc1 | 0 | 0 | 0 | 0 | 44 | 0
COC(=O)c1ccc(OC(=O)CCc2cc(OC)c(OC)c(OC)c2)cc1 | 0 | 0 | 0 | 0 | 0 | -
CC(=O)c1ccc(-n2nnnc2SCC(=O)N2CCc3ccccc3C2)cc1 | - | - | - | 0 | 61 | 79
SMILES | SENP6 block | SENP8 block-1 | SENP7 inh | SENP1 FRET inh | SENP8 block-2 | SENP8 inh conf
COC/C=C/C1=CC2=CC(=O)C(C)(OC(=O)c3cnc4ccccc4n3)C(=O)C2=CN1CCOC (stereo not given) | 0 | 0 | 0 | 0 | 54.4 | 47.4
CC(=O)Nc1nc(COc2ccccc2)cs1 | 0 | 0 | 0 | 0 | 0 | -
Cc1ccc(N=C2N=C(N)c3ccccc32)c(C)c1 | 0 | 0 | 0 | 0 | 42 | 0
CCc1nc2c(OCC=C(C)C)cccn2c1N(C)C(=O)c1ccc(OC)cc1 | - | - | - | 0 | 43.4 | 0
Cc1ccc2[nH]c(C)c(/C=C/c3cc[n+](C)cc3)c2c1 | 0 | 0 | 0 | 0 | 40.3 | 0
COCCCOc1cc(NCc2ccccc2)c2ncn(C(C)C)c2c1 | 0 | 0 | 0 | 0 | 0 | -
CCOc1ccc(OCCSc2nc3ccccc3o2)cc1 | 0 | 0 | 0 | 0 | 47 | 0
Nc1c(N2CCOCC2)cc(Cl)c2nonc12 | 0 | 0 | 0 | 0 | 0 | -
CC(C)(C)Nc1nc2cc([N+](=O)[O-])ccc2o1 | 0 | 0 | 0 | 0 | 0 | -
C=CCN1C=CC(=CC=C(C#N)C#N)C=C1 | 0 | 0 | 0 | 0 | 56 | 0
Fc1ccc(-c2cnn3c(-c4ccncc4)ccnc23)cc1 | 0 | 0 | 0 | 0 | 0 | -
OC[C@H]1O[C@@](CO)(O[C@H]2O[C@H](CO)[C@@H](O)[C@H](O)[C@H]2O)[C@@H](O[C@H]2O[C@H](CO)[C@@H](O)[C@H](O)[C@H]2O)[C@@H]1O | - | - | - | 0 | 0 | -
O=C(Nc1cccc(Cl)c1)c1ccc(NCC2CCCO2)c([N+](=O)[O-])c1 (stereo not given) | 0 | 0 | 0 | 0 | 44 | 0
COc1ccc(OC)c(-n2c(N)c(C(=O)NCC3CCCO3)c3nc4ccccc4nc32)c1 (stereo not given) | - | - | - | 0 | 0 | -
COc1ccc(N(CCC#N)C(=O)/C(C#N)=C\c2cccs2)cc1 | 0 | 0 | 0 | 0 | 34 | 0
CN(C)S(=O)(=O)c1cccc(NC(=O)CCNC(=O)Nc2ccccc2)c1 | 0 | 0 | 0 | 0 | 42 | 0
Cc1ncc([N+](=O)[O-])n1S(=O)(=O)c1ccc2c(c1)OCCO2 | - | - | - | 0 | 0 | -
CCN(C(=O)COC(=O)c1c2c(nc3ccccc13)/C(=C/c1ccccc1)CC(C)C2)C1CCS(=O)(=O)C1 (stereo not given) | 0 | 0 | 0 | 0 | 0 | -
COC(=O)[C@@]1(Sc2ccc(C)cc2)CC(=O)N(c2ccccc2)[C@@H]1c1ccccc1 | - | - | - | 0 | 0 | -
O=C1CC(c2ccc(O)cc2)Oc2cc(O)ccc21 (stereo not given) | 0 | 0 | 0 | 0 | 51 | 0
COc1ccc2c(c1O)C(=O)c1ccccc1C2=O | 0 | 0 | 0 | - | - | -
c1ccc(CNCCC(Cc2ccccc2)c2ccco2)cc1 (stereo not given) | 0 | 0 | 0 | 0 | 48 | 0
O=C(Oc1ccc(Cl)c2ccccc12)N1CCCCC1 | 0 | 0 | 0 | 0 | 0 | -
COc1ccc(C(=O)/C=C(\C)Nc2ccc3c(c2)OCO3)cc1 | 0 | 0 | 0 | 0 | 41.4 | 0
COc1cc(NCCCCCCN)c2ncccc2c1OC | - | - | - | 0 | 72.4 | 96.3
O=C(Nc1ccc(-c2noc(-c3ccccc3F)n2)cc1)c1cccs1 | 0 | 0 | 0 | 0 | 0 | -
CCn1c(SCc2cccc(C(=O)O)c2)nnc1-c1ccccc1 | 0 | 0 | 0 | 0 | 48.1 | 0
CC(C)Oc1ccc(S(=O)(=O)N2CCOCC2)cc1NC(=O)c1ccc(N2CCCC2=O)cc1 | 0 | 0 | 0 | 0 | 0 | -
O=C(COC(=O)c1cccnc1Nc1ccccc1F)NC1CC1 | 0 | 0 | 0 | 0 | 0 | -
